Most compounds without a hit are left out; they make up all but 3.7% or so of the library.
hERG protect – hERG rescue from dofetilide block, primary screen, cell-based, CHO-hERG, FluxOR thallium flux, dofetilide IC70; dofetilide IC70 present; Voltage-gated inwardly rectifying potassium channel KCNH2 (Homo sapiens), Q12809; actives 0.51% (n = 310,000); activation (rescue from dofetilide block), less the hit threshold, % at 10 µM;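 active = activation above the mean of controls blocked by dofetilide plus 5 SD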;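 also: thallium influx through hERG after potassium depolarization seen as dye fluorescence rise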
Target sequence (Q12809 whole entry, looked up): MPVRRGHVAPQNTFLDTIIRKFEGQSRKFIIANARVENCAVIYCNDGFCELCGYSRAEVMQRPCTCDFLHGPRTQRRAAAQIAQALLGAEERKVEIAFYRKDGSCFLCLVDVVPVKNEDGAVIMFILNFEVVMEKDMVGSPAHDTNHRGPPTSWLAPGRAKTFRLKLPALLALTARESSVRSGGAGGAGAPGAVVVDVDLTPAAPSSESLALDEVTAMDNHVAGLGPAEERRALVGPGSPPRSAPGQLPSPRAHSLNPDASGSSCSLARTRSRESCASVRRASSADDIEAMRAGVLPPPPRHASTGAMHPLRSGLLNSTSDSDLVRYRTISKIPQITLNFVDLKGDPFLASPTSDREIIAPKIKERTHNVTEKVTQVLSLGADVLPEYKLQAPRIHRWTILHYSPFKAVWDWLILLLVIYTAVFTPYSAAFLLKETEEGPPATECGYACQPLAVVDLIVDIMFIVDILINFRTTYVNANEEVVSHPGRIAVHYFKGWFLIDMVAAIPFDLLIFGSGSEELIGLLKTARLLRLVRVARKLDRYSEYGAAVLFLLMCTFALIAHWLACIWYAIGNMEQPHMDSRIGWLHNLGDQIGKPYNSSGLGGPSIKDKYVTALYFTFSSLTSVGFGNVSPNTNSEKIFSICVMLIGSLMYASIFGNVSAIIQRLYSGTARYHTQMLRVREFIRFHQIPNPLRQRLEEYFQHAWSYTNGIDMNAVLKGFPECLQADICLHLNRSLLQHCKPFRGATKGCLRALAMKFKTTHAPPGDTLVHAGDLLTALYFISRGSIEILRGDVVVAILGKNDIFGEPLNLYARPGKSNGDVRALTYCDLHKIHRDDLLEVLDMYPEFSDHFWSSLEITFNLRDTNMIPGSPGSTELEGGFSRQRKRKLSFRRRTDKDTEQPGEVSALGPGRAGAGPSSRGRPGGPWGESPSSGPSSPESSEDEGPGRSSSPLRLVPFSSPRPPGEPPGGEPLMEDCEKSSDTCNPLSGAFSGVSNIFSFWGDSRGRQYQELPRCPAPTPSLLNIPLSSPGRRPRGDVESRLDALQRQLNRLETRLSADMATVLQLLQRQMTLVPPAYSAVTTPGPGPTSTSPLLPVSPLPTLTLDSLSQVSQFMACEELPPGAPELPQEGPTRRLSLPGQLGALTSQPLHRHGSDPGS
KCNK9 block – KCNK9 potassium channel inhibitors, primary screen, HEK293 cells, thallium flux | actives 1.2% (n = 310,000) | FluxOR thallium flux fluorescence; hits give low values | Potassium channel subfamily K member 9 (Homo sapiens), Q9NPC2 | B-score at 10 µM | AID 488922, 2010;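 active = ratio B-score over 3 SD below the library mean, with starting fluorescence within 5 SD of its mean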;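 also: negative B-score means less thallium flux so channel inhibition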
KCNQ1 act – potentiators or activators of KCNQ1 channel, primary screen, cell-based, thallium flux, high-throughput; Potassium voltage-gated channel subfamily KQT member 1 (Homo sapiens), P51787; CHO-K1 KCNQ1, thallium flux FluxOR fluorescence; hits give high values; B-score at 10 µM; actives 0.35% (n = 310,000);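 active = fluorescence ratio B-score, a plate-corrected score, at least three library SD, with initial intensity B-score within 5 SD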
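Assay system: stable KCNQ1 CHO-K1 line; medium: assay buffer, equal DMSO in all wells; timing: 90 min dye loading and 20 min compound exposure, both at room temperature; technique: kinetic FluxOR thallium fluorescence, 10-s 1-Hz baseline, 110-s post-stimulus read; read-out basis: B score of baseline-normalized fluorescence ratio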
Kir21 inh – inhibitors of mouse Kir2.1 inward-rectifier potassium channel; B-score at 10 µM; Inward rectifier potassium channel 2 (Mus musculus), P35561; actives 0.85% (n = 310,000); HEK293-Kir2.1, FluxOR thallium flux fluorescence; hits give low values;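 active = fluorescence ratio B-score at or below minus 3 SD of library scores, with starting-brightness B-score within 2 SD, cut at about -4.2 in these data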;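 also: channel flux triggered by added potassium and thallium sulfate stimulus; B-score of peak minus minimum fluorescence over baseline after thallium stimulus; more negative B-score means stronger Kir2.1 block with less thallium influx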
KCNQ1 block – inhibitors of human KCNQ1 channel, primary screen, cell-based, thallium flux, high-throughput; Potassium voltage-gated channel subfamily KQT member 1 (Homo sapiens), P51787; CHO-K1 KCNQ1, FluxOR thallium flux fluorescence; hits give high values; B-score at 10 µM; actives 1.3% (n = 310,000);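 active = compounds whose thallium flux B-score, printed positive for inhibition, exceeds three library SD while starting fluorescence stays within three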;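 also: channel opened by potassium depolarization with thallium stimulus after 20 min compound exposure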
KCNK3 inh – human KCNK3 channel inhibitors, primary screen, CHO cells, FluxOR thallium flux, B-score; Potassium channel subfamily K member 3 (Homo sapiens), O14649; FluxOR fluorescence; hits give low values; B-score at 10 µM; actives 0.84% (n = 340,000);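 active = B-score under library mean minus 4 SD, starting fluorescence ratio at most library mean plus 5 SD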;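 also: more negative B-score means stronger inhibition of thallium flux through KCNK3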
* marks the source's active call; other numbers are inactive results; i = inactive; . = no result given.

SMILES	hERG protect	KCNK9 block	KCNQ1 act	Kir21 inh	KCNQ1 block	KCNK3 inh
NS(=O)(=O)c1ccc(CCNC(=O)C(c2ccccc2)c2ccccc2)cc1	-9	i	i	0.43	i	i
CCS(=O)(=O)C1=NN2C(=N)/C(=C\c3ccc(OS(=O)(=O)c4ccccc4)c(OC)c3)C(=O)N=C2S1	-30	i	i	0.88	i	.
O=c1c2cc(Cl)ccc2nc(-c2ccccc2Cl)n1O	-2	i	i	0.23	i	i
CCNc1nc(NC(C)C)nc(N(C#N)CCOc2ccc(Cl)cc2Cl)n1	-6	-7.5*	i	-1.3	i	-11*
CC(C)OC(=O)c1c2nc3ccccc3nc2n2c1[nH]c(=O)c1ccccc12	43*	i	81*	-0.06	i	.
Brc1ccc(OCCOCCOc2cccc3cccnc23)cc1	-10	i	i	-2.2	i	i
COc1ccc(C(=O)OCC(=O)N2CCC(C)CC2)cc1S(=O)(=O)N1CCOCC1	.	.	.	.	.	i
CCOc1ccc(-c2cnc(NCc3cccc4ccccc34)n2CCOC)cc1	-30	i	i	-1.6	10*	-9.5*
S=c1nc(-c2ccccc2)[nH]c2ccc(Br)cc12	59*	i	101*	-0.61	i	i
CN(C)CCCNS(=O)(=O)c1ccc(N2CCC(c3ccc(Cl)cc3)=N2)cc1	8.7*	-11*	i	-3.4	9*	.
S=c1nc[nH]c2c1sc1nc(-c3ccccc3)c3c(c12)CCCC3	52*	i	60*	-0.56	i	i
Cc1ccc(C(C#N)c2ccc3c(C(F)(F)F)cc(C(F)(F)F)nc3n2)cc1 (stereo unspecified)	10*	i	43*	0.57	i	i
Oc1c(Br)cc(Br)cc1/C=N/n1c(-c2ccccc2)n[nH]c1=S	-18	i	12*	0.41	i	i
COc1cnn(-c2ccccc2)c(=O)c1SCc1ccc(Cl)cc1Cl	-7	i	i	-0.22	i	i
CC(OC(=O)CCc1cc(C(C)(C)C)c(O)c(C(C)(C)C)c1)C(=O)NC1CC1 (stereo unspecified)	-17	i	i	-4.3*	i	i
C=C1[C@@H](C)C2[C@H](Cc3ccccc3)NC(=O)[C@]23OC(=O)CC[C@H](O)CCC[C@H](C)C/C=C/[C@H]3[C@@H]1O (stereo partly specified)	-10	i	60*	-2.9	i	.
O=C(NCC(=O)N(c1ccc(F)cc1)C(C(=O)NC1CCCC1)c1ccncc1)c1ccco1 (stereo unspecified)	-7	i	i	1.6	i	i
O=C1CCC(c2ccccc2)=NN1	-12	i	i	0.92	i	i
COc1ccc(/C=C(\C#N)C(=O)OCC(=O)Nc2ccc(C(C)(C)C)cc2)cc1	-14	i	i	0.41	7*	i
CSc1cccc(NC(=O)CNC(=O)C2CCCCC2)c1	-14	i	i	-1.3	i	i
O=C(N/C(=C\c1cccc(Br)c1)C(=O)N1CCCCC1)c1ccco1	-4	i	i	-2.1	i	i
CCc1ccc(C(O)(CNCc2ccccc2)c2ccccc2)cc1 (stereo unspecified)	-13	i	i	-8.9*	i	i
Cc1ccc(S(=O)(=O)/C(C#N)=C/c2c(N3CCN(Cc4ccccc4)CC3)nc3ccccn3c2=O)cc1	-16	i	i	-2.5	i	-11*
COc1cnn(Cc2ccccc2)c(=O)c1SCc1ccccc1	-8	i	i	-4.7*	i	i
COc1ccc([C@H]2CC(=O)C=C(c3cccc(C(F)(F)F)c3)C2)cc1	.	.	.	.	.	i
SMILES	hERG protect	KCNK9 block	KCNQ1 act	Kir21 inh	KCNQ1 block	KCNK3 inh
CCCCCNC(=O)Cc1ccc(S(=O)(=O)N2CCOCC2)s1	-14	i	i	0.13	i	i
CNCC[C@H](Oc1cccc2ccccc12)c1cccs1	-9	i	i	-9.1*	i	i
Cc1cc(Nc2ccccc2)nn1C(=O)c1ccc([N+](=O)[O-])cc1	-2	i	i	1.4	i	i
CSCCC(NC(=O)c1ccco1)C(=O)N1CC(C)OC(C)C1 (stereo unspecified)	.	.	.	.	.	i
COc1ccccc1N1C(=O)C2C(C(=O)c3ccccc3)=NN(c3ccc(C)cc3)C2C1=O (stereo unspecified)	-10	i	i	0.2	6*	i
COc1cccc(NC(=O)CN(C)C(=O)c2ccc3[nH]c4c(c3c2)CC(C)CC4)c1 (stereo unspecified)	.	.	.	.	.	i
COc1cccc(Oc2ccc(C(F)(F)F)cc2NC(=O)C2=COCCO2)c1	-8	i	i	1.1	10*	i
O=C(NC(=S)N(CC1CCC1)CC1CCCO1)c1cccc([N+](=O)[O-])c1 (stereo unspecified)	7.9*	i	16*	0.37	i	i
C=CC[n+]1c(C)csc1Nc1cccc(Br)c1	-14	-6.6*	i	0.04	i	i
Cc1cc(=O)oc2cc(OC(=O)c3ccco3)ccc12	-5	i	i	-12*	i	i
CCC(NC(=S)NCc1ccc(F)cc1)c1ccccc1 (stereo unspecified)	-13	i	i	-7.4*	i	i
O=C(NNC(=O)c1cc(-c2cccnc2)nc2ccccc12)Nc1ccc(Cl)cc1	-40	i	i	-0.85	12*	i
CCC(Sc1ncccc1C(=O)Oc1cccc([N+](=O)[O-])c1)C(=O)Nc1ccccc1OC (stereo unspecified)	-8	-7.9*	i	-0.98	i	i
O=C(CNC(=O)c1ccc(Cl)cc1Cl)OCc1nnc(-c2ccccc2)o1	-9	i	i	-0.02	i	i
Cn1cnc2nc[nH]c2c1=O	.	.	.	.	.	i
O=C(O)CCCNC(=O)c1nn(Cc2ccccc2)c(=O)c2ccccc12	2	i	i	-0.12	i	i
CC(C)Cc1nc(SCC(=O)N2CCCCC2)c2c(=O)n(C)c(=O)n(C)c2n1	-6	i	i	-0.01	i	i
O=C1NC(=S)NC1(c1ccccc1)c1ccccc1	.	.	.	.	.	i
